Screening data from PubChem BioAssay.
In the library only some 2.9% were active in any assay of this set; here they are far more common.
CAL PDZ FP-1: inhibitors of human CAL PDZ peptide binding. Q9HD26. purified CAL PDZ, TMR-peptide fluorescence polarization, 1 h. inhibition, % at 20 µM. hit rate 0.02% among 330,000. AID 504414;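 active means highest replicate inhibition of at least 40%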;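 further: plate controls were DMSO neutral control wells for no effect and unlabeled competitor peptide control wells for full effect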
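System: purified tagged CAL PDZ domain construct (CerCALP). Schedule: 1 h incubation at room temperature before polarization reading. Medium: 25 mM sodium phosphate pH 7.4, 150 mM NaCl, TCEP, IgG, Thesit. Read-out: percent inhibition from loss of millipolarization. Measured by: FP readout, S and P plane fluorescence. Probe or stimulus: fluorescent TMR peptide probe.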
S100A4 MyoIIA: blocks human S100A4 binding to myosin IIA peptide | P26447 | S100A4/TAMRA-MyoIIA peptide fluorescence polarization | inhibition, % at 10.7 µM | AID 652163 | hit rate 0.14% among 360,000;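 active means mean inhibition of at least 70% across replicates, with every replicate also reaching that level; inconclusive means mean inhibition reaches 70% but some replicates fall short; inactive means mean inhibition below 70%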
Target sequence (P26447 whole entry, looked up): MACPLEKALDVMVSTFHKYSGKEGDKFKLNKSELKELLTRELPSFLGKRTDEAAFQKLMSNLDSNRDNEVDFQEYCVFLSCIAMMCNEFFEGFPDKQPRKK
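assay system = human S100A4 monomer with TAMRA-labelled myosin IIA peptide | also added = labelled myosin peptide probe, 5 nM | incubation = 5 min between mix addition and reading | control set = DMSO and TFP controls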
CAL PDZ FP-2: inhibitors of human CAL PDZ peptide binding; Q9HD26; purified CAL PDZ, TMR-peptide fluorescence polarization, 1 h; AID 602252; inhibition, % at 24.9 µM; hit rate 0.92% among 300,000;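 active means mean inhibition of at least 30% with at least half of replicates also reaching 30%; inconclusive means no clear call, values can overlap the other calls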;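 further: 0% = DMSO neutral control and 100% = excess unlabeled competitor peptide PRC23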
ERAP1 HTS inh: ERAP1 (human) enzyme inhibition. Q9NZ08. recombinant ERAP1, Leu-AMC fluorescence, 60 min. AID 652197. hit rate 0.15% among 340,000. inhibition, % at 10.7 µM;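 active means mean replicate inhibition of at least 30%, or all replicates individually reaching that 30% level; inactive means mean below 30% and not every replicate reaching it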;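 further: 0% = neutral control wells and 100% = L-leucinethiol positive control wells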
SIRT5 block: sirtuin-5 (human) deacylase inhibition. Q9NXA8. Purified SirT5, succinyl-peptide AMC, trypsin-coupled fluorescence. inhibition, % at 15 µM. hit rate 1.1% among 330,000; in the data active means inhibition above about 15%; inconclusive means no clear call, values can overlap the other calls
Target sequence (Q9NXA8 whole entry, looked up): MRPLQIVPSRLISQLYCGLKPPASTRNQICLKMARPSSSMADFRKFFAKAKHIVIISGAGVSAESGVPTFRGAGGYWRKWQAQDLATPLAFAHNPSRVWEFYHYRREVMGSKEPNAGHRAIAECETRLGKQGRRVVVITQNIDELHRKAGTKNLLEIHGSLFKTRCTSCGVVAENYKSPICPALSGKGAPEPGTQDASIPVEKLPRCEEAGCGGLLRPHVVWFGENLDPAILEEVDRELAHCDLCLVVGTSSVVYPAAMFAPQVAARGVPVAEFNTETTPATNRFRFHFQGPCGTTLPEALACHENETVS
DENV2 CPE rescue: inhibitors of DENV2 cytopathic effect; DENV2-infected cells, cytopathic effect rescue, plate reader; CPE inhibition, % at 9.99 µM; hit rate 1.7% among 350,000; AID 651640; in the data active means CPE inhibition above about 20%, passing the limit was not always enough; inconclusive means no clear call, values can overlap the other calls; tested in BHK-21 cells;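 further: 0% = median of neutral control wells and 100% = median of positive control wells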
The depositor's hits bear a star; u = inconclusive; x = no result given; ! = not confirmed by another sample.

SMILES | CAL PDZ FP-1 | S100A4 MyoIIA | CAL PDZ FP-2 | ERAP1 HTS inh | SIRT5 block | DENV2 CPE rescue
C[C@@H]1CCCCO[C@@H](CN(C)C)[C@H](C)CN([C@H](C)CO)C(=O)c2cc(NS(=O)(=O)c3cn(C)cn3)ccc2O1 | x | 21 | x | 1 | -1 | 0
C[C@H](CO)N1C[C@H](C)[C@@H](CN(C)Cc2ccc(Oc3ccccc3)cc2)Oc2ccc(NC(=O)Nc3ccccc3)cc2C1=O | x | 21 | x | 2 | 11 | 3
C[C@@H]1CCCCO[C@@H](CN(C)S(=O)(=O)c2cn(C)cn2)[C@@H](C)CN([C@H](C)CO)C(=O)c2cc(NS(=O)(=O)c3cccs3)ccc2O1 | x | 8 | x | 1 | -6 | 30*
CCN(CC)CC#CCC(O)(c1ccccc1)C1CCCC1 (stereo unspecified) | -2 | -1 | 5 | 11 | 18* | -4
CN(C)CC#Cc1ccc([C@H]2[C@@H](CO)N(C(=O)C3CCCC3)[C@H]2C#N)cc1 | x | 2 | x | 2 | 4 | 0
COc1ccc(C(=O)Nc2ccc3c(c2)C(=O)N(C)C[C@@H](OC)[C@@H](C)CN(C)[C@@H](C)CO3)cc1 | x | 5 | x | 8 | -1 | 14
O=S1(=O)N[C@@H](Cc2ccccc2)COc2cccc(N3CCCC3)c21 | x | -2 | x | -7 | 23* | u
COc1ccc(-c2ccc([C@H]3[C@@H](CO)N4CCCCN(S(=O)(=O)c5cccs5)C[C@@H]34)cc2)cc1 | x | -3 | x | 2 | 6 | 22*
COc1cccc(NC(=O)C[C@H]2CC[C@@H]3[C@@H](COc4ccc(NC(=O)c5ccccc5F)cc4C(=O)N3C)O2)c1 | x | 0 | x | 1 | -1 | 3
C[N+]1(CC(O)COCC2COc3ccccc3O2)CCOCC1 (stereo unspecified) | -2 | -3 | -2 | 104* | -2 | -6
CCN(CC)c1ccc(/C=N/N2C(=O)c3ccccc3C2=O)cc1 | -1 | x | -4 | x | x | x
C[C@]12CCC3C4(C=CC5(C=C4C(=O)c4ccc(F)c(F)c4)C[C@@H](O)CC[C@]35C)C1CC[C@@]2(O)CN1CCC(C(N)=O)CC1 (stereo partly specified) | x | 18 | x | 1 | -3 | 10
C[C@@H]1CN([C@@H](C)CO)C(=O)c2cc(-c3ccccc3)cnc2O[C@@H]1CN(C)C(=O)C1CCOCC1 | x | -6 | x | 0 | -6 | 5
C[C@@H]1CCCCO[C@@H](CN(C)Cc2ccccc2)[C@H](C)CN([C@H](C)CO)C(=O)c2cc(NS(C)(=O)=O)ccc2O1 | x | 3 | x | -2 | -2 | 3
Cc1ccccc1N1CC(C(=O)N2CCc3ccccc32)CC1=O (stereo unspecified) | -1 | 5 | -1 | -12 | -3 | 6
C[C@H](CO)N1C[C@H](C)[C@H](CN(C)Cc2ccccc2)Oc2c(NC(=O)c3nc4ccccc4s3)cccc2C1=O | x | -47 | x | -1 | 1 | 13
C[C@@H]1CN([C@H](C)CO)S(=O)(=O)c2ccc(C#CC3CC3)cc2O[C@@H]1CN(C)C(=O)c1ccccc1 | x | -10 | x | 4 | -3 | x
CCN(C[C@H]1N[C@@](C)(C(=O)OC)[C@H]2C(=O)N(C)C(=O)[C@@H]12)C(=O)c1ccc(F)cc1 | 0 | -2 | -3 | -2 | 28* | u
CCNC(=O)[C@H]1[C@H](CO)[C@H]2Cn3c(ccc(-c4ccccc4F)c3=O)[C@@H]1N2S(C)(=O)=O | x | -11 | x | -1 | -16 | -13
NC(=O)COC(=O)c1ccc(NS(=O)(=O)c2ccc3c(c2)OCCO3)cc1 | -1 | 8 | 76* | -1 | 0 | 2
CC(=O)Nc1sc2c(c1C(N)=O)CCCC2 | -1 | x | 0 | x | x | x
OC(COCC1COc2ccccc2O1)CN1CCN(c2ccccc2)CC1 (stereo unspecified) | -2 | x | x | x | x | x
CCC(=O)Nc1ccc2c(c1)C(=O)N(C)C[C@@H](OC)[C@H](C)CN(C(C)=O)[C@@H](C)CO2 | x | -6 | x | 1 | 0 | 29*
C[C@H]1C=C(C(=O)N2CCN(Cc3ccc4c(c3)OCO4)CC2)O[C@@H](OCc2ccc(CO)cc2)C1 | -1 | 9 | 0 | -2 | 4 | 24*!
CCCNC(=O)C[C@H]1CC[C@@H]2[C@H](COc3ccc(NC(=O)Nc4c(C)noc4C)cc3C(=O)N2C)O1 | x | -28 | x | 0 | -4 | 10
SMILES | CAL PDZ FP-1 | S100A4 MyoIIA | CAL PDZ FP-2 | ERAP1 HTS inh | SIRT5 block | DENV2 CPE rescue
CC(C)CC#Cc1ccc([C@@H]2[C@H]3CN(C(=O)Nc4cc(F)ccc4F)CC(=O)N3[C@H]2CO)cc1 | x | -6 | x | -1 | 17* | -5
O=C(CN1CCN(S(=O)(=O)N2CCOCC2)CC1)Nc1ccc(Cl)c(Cl)c1 | -4 | 0 | -2 | 122* | -1 | 8
C[C@H](CO)N1C[C@H](C)[C@H](CN(C)C(=O)Nc2ccc(F)cc2)Oc2ncc(C3=CCCCC3)cc2C1=O | x | -4 | x | -2 | -2 | 33*
C=CCn1ncc(OC)c(Cl)c1=O | -1 | -6 | x | 2 | 24* | 1
CC(=O)N1[C@@H]2c3ccc(/C=C/c4ccccc4)c(=O)n3C[C@H]1[C@H](CO)[C@H]2C(=O)N1CCOCC1 | x | 6 | x | 88* | -174 | -10
C[C@@H]1CN([C@@H](C)CO)C(=O)c2cc(NC(=O)CCC(F)(F)F)ccc2O[C@H]1CN(C)S(=O)(=O)c1ccc(F)cc1 | x | 3 | x | 1 | 1 | -9
Cc1noc(C)c1S(=O)(=O)Nc1ccc2c(c1)C(=O)N([C@@H](C)CO)C[C@H](C)[C@H](CN(C)Cc1ccc3c(c1)OCO3)O2 | x | 3 | x | 1 | 1 | 32*
O=C(Nc1cc(F)ccc1F)N1CC(=O)N2[C@@H](CO)[C@H](c3ccc(-c4cccc(F)c4)cc3)[C@@H]2C1 | x | -1 | x | x | 0 | -5
CN1c2ccc(-c3ccccc3)cc2[C@@H]2[C@@H](CCN2S(=O)(=O)c2ccccc2F)[C@H]1CO | x | -2 | x | 2 | 3 | -7
CCCc1cn(CC[C@@H]2CC[C@@H](NC(=O)C3CCC3)[C@@H](CO)O2)nn1 | x | 2 | x | -2 | 2 | -3
O=C(NCC[C@H]1CC[C@@H](NS(=O)(=O)c2ccccc2F)[C@H](CO)O1)c1ccc(F)cc1 | x | 126* | x | 0 | 1 | -1
COc1ccc(CN(C)C[C@H]2Oc3ccc(NC(=O)CCCN(C)C)cc3C(=O)N([C@H](C)CO)C[C@H]2C)cc1 | x | 9 | x | 2 | -5 | -5
O=C(CNC(=O)c1ccccc1Cl)N/N=C/c1ccc2c(c1)OCO2 | -2 | -2 | 96* | 0 | 13 | -7
CN1/C(=C/C(=S)NC(=O)C2CCC2)C(C)(C)c2ccccc21 | -1 | -64 | -7 | 2 | 15* | -5
CC=Cc1ccc2n(c1=O)C[C@@H]1[C@@H](CO)[C@H](C(=O)NCC(F)(F)F)[C@H]2N1C(=O)C1CC1 (mixture of isomers) | x | 0 | x | 0 | -13 | u
CCNC(=O)Nc1ccc2c(c1)C(=O)N(C)[C@@H]1CC[C@H](CC(=O)N[C@@H](C)c3ccccc3)O[C@H]1CO2 | x | 14 | x | 2 | 1 | 1
O=C(Cc1ccc(Br)cc1)OCC(=O)c1ccc[nH]1 | 0 | -2 | 44* | 1 | 4 | 8
